Compound activity: PubChem BioAssay, Sanford-Burnham Center for Chemical Genomics
Shown are actives, neighbours in structure and some others; about 1.4% of the full set was active somewhere.
A3G deaminase – blocks human APOBEC3G single-stranded DNA deamination; Q9HC16; 0.28% of 330,000 active; recombinant A3G, ssDNA deamination FAM/TAMRA fluorescence; inhibition, % at 20 µM; AID 493012;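 active = inhibition of at least 40% at 20 µM, with no more than 30% in the related APOBEC3A deaminase screen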
APOBEC3A inh – human APOBEC3A DNA deaminase inhibition; P31941; 0.41% of 330,000 active; recombinant A3A, FAM/TAMRA ssDNA deamination fluorescence; inhibition, % at 20 µM;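 active = at least 40% inhibition at 20 µM here, with at most 30% in a related deaminase screen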
PfGluPho inh – PfG6PD (Plasmodium falciparum) enzyme inhibition; 0.78% of 350,000 active; inhibition, % at 20 µM; AID 504690; PfGluPho enzyme, NADPH resazurin-diaphorase fluorescence;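 active = inhibition reaching at least a set limit at 20 µM in the primary screen, cut at about 59% in these data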
hiPSC survival – hiPSC single-cell survival enhancement | ATPlite luminescence; 100% = ROCK inhibitor wells, 0% = DMSO | survival enhancement, % at 20 µM | 0.044% of 360,000 active; in the data active = survival enhancement above about 18%;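 note: cells exposed to compounds for 16 hours before the ATP read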
HKDC1 inh – blocks human hexokinase HKDC1 activity | recombinant HKDC1, G6PDH/diaphorase resazurin coupled fluorescence | 0.16% of 340,000 active | AID 493160 | inhibition, % at 20 µM;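 active = inhibition above about 35% when tested at 20 µM, limit read from the data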
Target sequence (Q2TB90 whole entry, looked up): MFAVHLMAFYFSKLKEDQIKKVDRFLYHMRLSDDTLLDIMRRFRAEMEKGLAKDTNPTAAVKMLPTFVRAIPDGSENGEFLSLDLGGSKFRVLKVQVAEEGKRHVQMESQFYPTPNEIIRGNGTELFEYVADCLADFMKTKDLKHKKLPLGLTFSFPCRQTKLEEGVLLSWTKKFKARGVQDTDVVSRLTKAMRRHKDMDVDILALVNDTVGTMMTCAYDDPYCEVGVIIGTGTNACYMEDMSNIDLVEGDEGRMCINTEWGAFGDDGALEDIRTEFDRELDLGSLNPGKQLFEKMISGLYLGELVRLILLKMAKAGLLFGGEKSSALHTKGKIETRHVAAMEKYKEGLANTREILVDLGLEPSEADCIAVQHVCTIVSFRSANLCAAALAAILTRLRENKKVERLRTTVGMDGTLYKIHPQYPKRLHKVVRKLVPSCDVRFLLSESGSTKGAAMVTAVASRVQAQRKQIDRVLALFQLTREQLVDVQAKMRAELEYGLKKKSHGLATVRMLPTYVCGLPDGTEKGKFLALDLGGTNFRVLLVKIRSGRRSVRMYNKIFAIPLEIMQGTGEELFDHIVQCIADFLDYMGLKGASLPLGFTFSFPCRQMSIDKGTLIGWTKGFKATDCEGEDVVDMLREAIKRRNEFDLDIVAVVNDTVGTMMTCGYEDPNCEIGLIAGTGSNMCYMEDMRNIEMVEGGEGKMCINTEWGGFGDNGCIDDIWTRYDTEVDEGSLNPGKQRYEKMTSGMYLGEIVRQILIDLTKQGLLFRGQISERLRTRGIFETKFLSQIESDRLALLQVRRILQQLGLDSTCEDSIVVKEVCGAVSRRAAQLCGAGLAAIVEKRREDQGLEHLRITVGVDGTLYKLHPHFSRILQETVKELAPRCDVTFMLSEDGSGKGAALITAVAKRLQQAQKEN
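Test system: HK5 enzyme. Quantity: 5 µg/mL HK5 final. Reagent: glucose and ATP substrates. Schedule: 90 min reaction incubation at room temperature, dark. Technique: resazurin-to-resorufin fluorescence via G6PDH and diaphorase coupling, 525/613 nm. Control set: DMSO wells with and without enzyme mix.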
A3A conf – confirmation of human APOBEC3A DNA deaminase inhibitors; shares compounds with APOBEC3A inh; recombinant A3A, ssDNA deaminase UDG fluorescence assay; inhibition, % at 20 µM; 63% of 1,400 active;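 active = inhibition reaching a set limit, 80% of the first screen's cutoff, at 20 µM in any replicate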
UDG ctr A3A – counter-screen for APOBEC3A inhibitors: UDG | 1,000 tested, under 10 active | inhibition, % at 20 µM | UDG counterscreen, FAM/TAMRA uracil oligo fluorescence | AID 504714 | shares compounds with APOBEC3A inh; call rule not given here
Large screens that a line does not name were inactive (follow-up assays come after a bar, where shown).

Cc1ccn(CCC(=O)N2CCc3ccccc32)n1	APOBEC3A inh 91 | A3A conf inactive | UDG ctr A3A inactive
N=C1/C(=C/c2ccco2)C(=O)N=C2SC(CC(=O)N3CCCC3)=NN12	APOBEC3A inh 51 | A3A conf 42 | UDG ctr A3A inactive
CCN(CC)C(=O)CC(c1ccc(N(C)C)cc1)c1c(OC)cc(OC)c2c(-c3ccccc3)cc(=O)oc12 (stereo not drawn)	none
Cc1ccc(C(=O)CNc2ccc(C)cc2C)cc1	none
Cc1ccc2c(c1)N(C)/C(=C/c1cccc[n+]1C)S2	APOBEC3A inh 67 | A3A conf 91 | UDG ctr A3A inactive
Cc1ccc(CNC(=O)CC[C@H]2O[C@@H](n3cc(C)c(=O)[nH]c3=O)C[C@@H]2O)o1	none (no result: A3G deaminase, APOBEC3A inh, PfGluPho inh, HKDC1 inh)
CC12CC3(C)CC(C)(C1)CC(C(=O)NCC(=O)O)(C2)C3	APOBEC3A inh 50 | A3A conf inactive | UDG ctr A3A inactive
CC(=O)NS(=O)(=O)c1ccc(NC(=O)CSc2ccc(C)cc2)cc1	none
O=c1cc(CSc2nnc(-c3cccs3)n2Cc2ccccc2)nc2sc3ccccc3n12	APOBEC3A inh 47 | A3A conf inactive
COc1ccc(N2C(=O)NC(NS(=O)(=O)c3ccccc3)(C(F)(F)F)C2=O)cc1 (stereo not drawn)	none
CCN1CCN(c2ccc(S(=O)(=O)N3CCCCC3)cc2NC(=O)Cc2ccccc2F)CC1	none
Oc1ccc(-c2c(C3=CCCCC3)sc3ccccc23)cc1	none (no result: A3G deaminase, APOBEC3A inh)
CCN(C(=O)CN1CCCCCC1)c1c(N)n(Cc2ccccc2)c(=O)[nH]c1=O	none
CC(C)C[C@H]1COc2cccc(N(C)CCO)c2S(=O)(=O)N1	none (no result: A3G deaminase, APOBEC3A inh, PfGluPho inh, HKDC1 inh)
O=C(Oc1ccc2c(c1)OCO2)c1cc2c(s1)CCC2	APOBEC3A inh 62 | A3A conf 79
O=C(O)CS(=O)(=O)CC(=O)NCc1cccc(C(F)(F)F)c1	none
COc1ccc(C(=O)N2CCN(Cc3ccc4c(c3)OCO4)CC2)cc1[N+](=O)[O-]	none
CCc1ccc(-c2nc(SCC(=O)N(C)C3CCS(=O)(=O)C3)n[nH]2)cc1 (stereo not drawn)	none
COCc1cc(C)nc(Sc2nc3c(c(=O)n(C)c(=O)n3C)n2C)c1C#N	APOBEC3A inh 50 | A3A conf 44 | UDG ctr A3A inactive
Cc1ccc(Nc2nc3ccccc3s2)cc1	none
CCOC(=O)c1c(/N=C/c2ccc(O)cc2O)sc2c1CCC2	none (no result: PfGluPho inh, hiPSC survival, HKDC1 inh)
CSCCOC(=O)c1[nH]c2c(c1C)C(=O)CC(c1ccco1)C2 (stereo not drawn)	APOBEC3A inh 44 | A3A conf 39 | UDG ctr A3A inactive
O=C(NCCN1CCOCC1)c1ccc(Cl)cc1[N+](=O)[O-]	APOBEC3A inh 46 | A3A conf 10 | UDG ctr A3A inactive
CCn1c(C)[n+](CC)c2ccc(S(=O)(=O)NC)cc21	APOBEC3A inh 76 | A3A conf 49 | UDG ctr A3A inactive
CC(C)(C)NC(=O)Cn1nnc(-c2ccccc2NC(=O)c2cnccn2)n1	hiPSC survival 22
Cc1ccc(O)c(CCc2ccc(O)cc2)n1	none
CNC(=O)/C(C#N)=C\c1ccc(CNS(=O)(=O)c2ccc(Cl)cc2)o1	APOBEC3A inh 71 | A3A conf 77 | UDG ctr A3A inactive
CCN(CC)C(=O)c1ccc(/C=C/c2c[nH]c3ccccc23)[n+](C)c1	APOBEC3A inh 42 | A3A conf 68 | UDG ctr A3A inactive
O=C(O)CN1CCN(Cc2ccccc2F)C1=O	none
CCCCCCN1CCN(C2CN(Cc3cn(Cc4ccc(C)cc4)nn3)S(=O)(=O)C2)CC1 (stereo not drawn)	none (no result: A3G deaminase, APOBEC3A inh, PfGluPho inh, HKDC1 inh)
CCN1CCN(c2ccc(NC(=O)c3ccc4c(c3)OCCO4)cc2C)CC1	APOBEC3A inh 74 | A3A conf 73 | UDG ctr A3A inactive
CC(=O)OC(C[N+]1(C)CCCCCC1)c1ccccc1 (stereo not drawn)	APOBEC3A inh 78.8 | A3A conf 69.3 | UDG ctr A3A inactive
CCCCS(=O)(=O)Nc1ccc(N2CCOCC2)c(S(=O)(=O)N2CCOCC2)c1	none
COC(=O)C1=C(C)N(Cc2ccccc2)C(=NCc2cc(OC)c(OC)c(OC)c2)N[C@H]1c1ccccc1	APOBEC3A inh 70 (no result: hiPSC survival) | A3A conf 47
CCOC(=O)c1c(NC(=O)CN(CC)CC)sc2c1CCC2	none
O=C1C=CC(=O)N1c1ccc(OC(F)F)cc1	PfGluPho inh 87 (no result: A3G deaminase, APOBEC3A inh)
COc1cccc(CNC(=O)CSc2ccc(-c3cccs3)nn2)c1	none
O=C1C=CC(=O)N1c1ccccc1N1C(=O)C=CC1=O	PfGluPho inh 114 (no result: A3G deaminase, APOBEC3A inh)
COc1ccc(C(CC(=O)N2CCCC2)c2c(OC)cc(OC)c3c(-c4ccccc4)cc(=O)oc23)cc1 (stereo not drawn)	APOBEC3A inh 75 | A3A conf 76 | UDG ctr A3A inactive
CN(C)C(CNC(=O)c1ccc(C2SCCS2)cc1)c1ccccc1 (stereo not drawn)	none
CC(C)CCN(CCC(C)C)C(CO)(CO)CO	none
CC1CCCC(NC(=O)NC(=O)COC(=O)c2ccc(O)cc2O)C1C (stereo not drawn)	APOBEC3A inh 85 | A3A conf 33 | UDG ctr A3A inactive
COCCn1c(N)c(N(Cc2ccccc2)C(=O)C2=COCCO2)c(=O)[nH]c1=O	APOBEC3A inh 49 | A3A conf inactive
Cc1cccc(C)c1NC(=O)c1ccc(-c2cc(F)ccc2F)o1	none (no result: A3G deaminase, APOBEC3A inh, PfGluPho inh, HKDC1 inh)
O=C(N/N=C/c1ccc(-c2ccccc2C(=O)O)o1)c1cccs1	APOBEC3A inh 46 | A3A conf 38 | UDG ctr A3A inactive
COCCN(CC(=O)Nc1cccc(C)c1C)C(=O)CN1C(=O)NC2(CCCCC2)C1=O	APOBEC3A inh 41 | A3A conf 49 | UDG ctr A3A inactive
Cc1nc2ccc(C(=O)O)cc2c2c1CC(C)S2 (stereo not drawn)	APOBEC3A inh 43 | A3A conf 46 | UDG ctr A3A inactive
CC(C)CCOCC(O)CCC(=O)NNC(=S)Nc1ccccc1 (stereo not drawn)	APOBEC3A inh 92 | A3A conf inactive | UDG ctr A3A inactive
CCOC(=O)c1sc(N=NC2=C(O)CCCC2=O)c(C(=O)OCC)c1C	APOBEC3A inh 40 | A3A conf 18 | UDG ctr A3A inactive
COc1cc(C(CC(=O)N2CCCC2)c2c(OC)cc(OC)c3c(-c4ccccc4)cc(=O)oc23)cc(OC)c1OC (stereo not drawn)	APOBEC3A inh 43 | A3A conf inactive
C[N+]1(CCn2ccc3ccccc32)CCCCC1	APOBEC3A inh 63 | A3A conf 68 | UDG ctr A3A inactive
Clc1ccccc1CSc1ncn(-c2ccccc2)n1	none
C[C@H](NC(=O)c1ccccc1Cl)C(=O)NCc1cccs1	APOBEC3A inh 59 | A3A conf inactive
